Measurements as given in ChEMBL document CHEMBL1154127, “Oxidative burst inhibitory and cytotoxic indoloquinazoline and furoquinoline alkaloids from Oricia suaveolens” (J Nat Prod, 2008).
Activity calls are given as the source filed them. The calls are words filed in the database; no cut-off is given here.

Columns and labels:
Neutrophil [1] = experiment: Immunomodulatory activity in polymorphoneutrophils assessed as inhibition of PMA-activated oxidative burst by chemiluminescence assay; type: functional, cell-based
A549 = experiment: Cytotoxicity against human A549 cells by SRB assay; type: functional, cell-based
In short: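 A549 lung adenocarcinoma cells, freshly trypsinized, seeded at 1 × 10^4 cells per well. Compounds added from a DMSO-diluted stock. Cultured 3 days, then attached cells stained with sulforhodamine B and dye solubilized in DMSO. Absorbance read at 550 nm. IC50 is the concentration reducing cell growth by 50%. Cisplatin served as positive control.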

Neutrophil [2] = experiment: Immunomodulatory activity in polymorphoneutrophils assessed as inhibition of luminol-induced oxidative burst by chemiluminescence assay; type: functional, cell-based
In short: (§1)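 Luminol-enhanced chemiluminescence on isolated neutrophils (1 × 10^7) in HBSS with Ca2+ and Mg2+. Cells preincubated 30 min with compounds at 3.1-50 µg/mL. Burst triggered with serum-opsonized zymosan (20 mg/mL as added), followed by luminol ([…] as added). Final volume adjusted to 0.2 mL with HBSS++, which also served as control. Read-out is IC50.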

[3] = Immunomodulatory activity in whole blood assessed as inhibition of luminol-induced oxidative burst by chemiluminescence assay; type: functional, tissue-based
In short: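 Whole blood diluted 1:200 in HBSS with Ca2+ and Mg2+, preincubated 30 min with compounds at 3.1-50 µg/mL. Then serum-opsonized zymosan (20 mg/mL as added) and luminol ([…] as added) were added, and the final volume brought to 0.2 mL with HBSS++. HBSS++ alone served as control. Luminol-enhanced chemiluminescence measured, giving IC50.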

Neutrophil [4] = experiment: Immunomodulatory activity in polymorphoneutrophils assessed as inhibition of zymosan-activated oxidative burst by chemiluminescence assay; type: functional, cell-based; in short: as §1

Row | Structure (SMILES) | Activity (Neutrophil [1]) | IC50 (A549) [µM] | IC50 (Neutrophil [2]) [µM] | IC50 [3] [µM] | Activity (Neutrophil [4])
1 | COc1ccc2c(=O)n3c(nc2c1)-c1[nH]c2ccccc2c1CC3 | inactive | > 10 | 27.4 | 48.8 | Dose-dependent effect
2 | COc1c2c(cc3nc4occc4c(OC)c13)OCO2 | – | 7.9 | – | – | –
3 | COc1c2ccoc2nc2c(OC)c3c(cc12)OCO3 [FLINDERSIAMINE] | – | 8.9 | – | – | –
4 | CC(C)Cc1ccc(C(C)C(=O)O)cc1 (stereo unspecified) [IBUPROFEN] | – | – | 12.1 | 54.3 | –
5 | COc1cc2nc3occc3c(OC)c2cc1OC [KOKUSAGININE] | inactive | – | 61.8 | 74.9 | Dose-dependent effect
6 | CC1(C)O[C@H]2CC(=O)OC[C@]23[C@H]2CC[C@@]4(C)[C@H](c5ccoc5)OC(=O)[C@H]5O[C@]54[C@]2(C)C(=O)C[C@@H]13 [LIMONIN] | inactive | – | 38.2 | 26.1 | Dose-dependent effect
7 | COc1c2cc3c(cc2nc2occc12)OCO3 [MACULINE] | – | 9.5 | – | – | –
8 | O=c1c2ccc(O)cc2nc2n1CCc1c-2[nH]c2ccccc12 [ORISUAVEOLINE A] | – | > 10 | – | – | –
9 | COc1ccc2c(=O)n3c(nc2c1)-c1[nH]c2cc4c(cc2c1CC3)OCO4 [ORISUAVEOLINE B] | inactive | – | 22.4 | 31.8 | Dose-dependent effect
10 | COc1c2cc3c(cc2nc2occc12)O[C@@H](C(C)(C)O)CO3 [QUINOSUAVEOLINE B] | inactive | – | 14.5 | 56.8 | Dose-dependent effect
11 | COc1ccc2c(OC)c3ccoc3nc2c1OC [SKIMMIANINE] | inactive | > 10 | 35.5 | 51.3 | Dose-dependent effect
12 | COc1c2ccoc2nc2c(O)c3c(c(CC=C(C)C)c12)OCO3 [TECLEAVERDOORNINE] | inactive | – | 21.2 | 54.4 | Dose-dependent effect
